In ChEMBL document CHEMBL2396597, “Synthesis and evaluation of novel orally active p53-MDM2 interaction inhibitors” (Bioorg Med Chem, 2013):
Blank lines part the entries; values can stand above or below the molecule they belong to.

How the values were obtained:
[1] = Metabolic stability in mouse liver microsomes assessed as compound remaining at 1 uM after 30 mins by LC-MS/MS analysis; type: ADME, Microsome; settings: read-out: Stability
Method in brief: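 Compound at 1 μM final was incubated with mouse hepatic microsomes (0.5 mg/mL protein) in sodium phosphate buffer pH 7.4 at 37°C. Reaction was started with an NADPH-generating system and stopped with MeOH after 30 min. Samples were centrifuged, and loss of parent was measured by LC-MS/MS as % remaining.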

[2] = Plasma concentration in NOD/SCID mouse at 100 mg/kg, po measured at 4 hrs; type: ADME, organism-based; design: dose 100 mg/kg, route oral
[3] = Plasma concentration in NOD/SCID mouse at 100 mg/kg, po measured at 1 hr; type: ADME, organism-based; design: dose 100 mg/kg, route oral
[4] = Plasma concentration in NOD/SCID mouse at 100 mg/kg, po measured at 2 hrs; type: ADME, organism-based; design: dose 100 mg/kg, route oral
[5] = Plasma concentration in NOD/SCID mouse at 100 mg/kg, po measured at 6 hrs; type: ADME, organism-based; design: dose 100 mg/kg, route oral
[6] = Plasma concentration in NOD/SCID mouse at 100 mg/kg, po measured at 24 hrs; type: ADME, organism-based; design: dose 100 mg/kg, route oral
[7] = AUC in NOD/SCID mouse at 100 mg/kg, po; type: ADME, organism-based; design: dose 100 mg/kg, route oral; settings: plasma
[8] = Drug uptake in tumor of NOD/SCID mouse xenografted with human MV4-11 cells at 100 mg/kg, po measured at 2 hrs by LC-MS/MS analysis; type: ADME, organism-based, Neoplasm; design: dose 100 mg/kg, route oral; settings: read-out: Drug uptake
Method in brief: (§1)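 Tumor-bearing mice were given 100 mg/kg orally, suspended in Japanese Pharmacopoeia First Fluid (pH 1.2). Tumors were collected at 1, 2, 4, 6 and 24 h after dosing and homogenized. Tumor drug concentration was quantified by LC/MS/MS on an ODS column.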

[9] = Drug uptake in tumor of NOD/SCID mouse xenografted with human MV4-11 cells at 100 mg/kg, po measured at 4 hrs by LC-MS/MS analysis; type: ADME, organism-based, Neoplasm; design: dose 100 mg/kg, route oral; settings: read-out: Drug uptake; method in brief: as §1
[10] = Drug uptake in tumor of NOD/SCID mouse xenografted with human MV4-11 cells at 100 mg/kg, po measured at 1 hr by LC-MS/MS analysis; type: ADME, organism-based, Neoplasm; design: dose 100 mg/kg, route oral; settings: read-out: Drug uptake; method in brief: as §1
[11] = Drug uptake in tumor of NOD/SCID mouse xenografted with human MV4-11 cells at 100 mg/kg, po measured at 6 hrs by LC-MS/MS analysis; type: ADME, organism-based, Neoplasm; design: dose 100 mg/kg, route oral; settings: read-out: Drug uptake; method in brief: as §1
[12] = Drug uptake in tumor of NOD/SCID mouse xenografted with human MV4-11 cells at 100 mg/kg, po measured at 24 hrs by LC-MS/MS analysis; type: ADME, organism-based, Neoplasm; design: dose 100 mg/kg, route oral; settings: read-out: Drug uptake; method in brief: as §1

- remaining at 0.5 h, 1 µM [1]: 9%
Structure (SMILES): CC(C)C1=C(C(=O)N2CCC[C@H]2C(=O)N(C)C)SC2=N[C@@](C)(c3ccc(Cl)cc3)[C@@H](c3ccc(Cl)cc3)N21

- remaining at 0.5 h, 1 µM [1]: 55%
Structure (SMILES): CC(=O)N1CCN(C(=O)[C@@H]2CC[C@@H](C)N2C(=O)C2=C(C(C)C)N3C(=N[C@@](C)(c4ccc(Cl)cc4)[C@H]3c3ccc(Cl)cc3)S2)C[C@H]1C

- remaining at 0.5 h, 1 µM [1]: 65%
Structure (SMILES): CC(=O)N1CCN(C(=O)[C@@H]2CC[C@@H](C)N2C(=O)C2=C(C(C)C)N3C(=N[C@@](C)(c4ccc(Cl)cc4)[C@H]3c3ccc(Cl)cc3)S2)C[C@@H]1C

- remaining at 0.5 h, 1 µM [1]: 84%
Structure (SMILES): CC(C)C1=C(C(=O)N2[C@H](C)CC[C@H]2C(=O)N2CCN(C)C(C)(C)C2)SC2=N[C@@](C)(c3ccc(Cl)cc3)[C@@H](c3ccc(Cl)cc3)N21

- remaining at 0.5 h, 1 µM [1]: 76%
Structure (SMILES): CC[C@@H]1CC[C@@H](C(=O)N2CCN(C)[C@H](C)C2)N1C(=O)C1=C(C(C)C)N2C(=N[C@@](C)(c3ccc(Cl)cc3)[C@H]2c2ccc(Cl)cc2)S1

- remaining at 0.5 h, 1 µM [1]: 69%
Structure (SMILES): CC[C@@H]1CC[C@@H](C(=O)N2CCN(C)[C@@H](C)C2)N1C(=O)C1=C(C(C)C)N2C(=N[C@@](C)(c3ccc(Cl)cc3)[C@H]2c2ccc(Cl)cc2)S1

- concentration at 4 h [2]: 46400 ng/mL
- remaining at 0.5 h, 1 µM [1]: 59%
- concentration at 1 h [3]: 59600 ng/mL
- concentration at 2 h [4]: 68400 ng/mL
- concentration at 6 h [5]: 48200 ng/mL
- concentration at 24 h [6]: 100 ng/mL
- AUC [7]: 737 µg·h/mL
- concentration at 2 h [8]: 32700 ng/mL
- concentration at 4 h [9]: 31200 ng/mL
- concentration at 1 h [10]: 31500 ng/mL
- concentration at 6 h [11]: 25200 ng/mL
Structure (SMILES): CC[C@@H]1CC[C@@H](C(=O)N2CCN(C(C)=O)[C@H](C)C2)N1C(=O)C1=C(C(C)C)N2C(=N[C@@](C)(c3ccc(Cl)cc3)[C@H]2c2ccc(Cl)cc2)S1

- remaining at 0.5 h, 1 µM [1]: 54%
Structure (SMILES): CC[C@@H]1CC[C@@H](C(=O)N2CCN(C(C)=O)[C@@H](C)C2)N1C(=O)C1=C(C(C)C)N2C(=N[C@@](C)(c3ccc(Cl)cc3)[C@H]2c2ccc(Cl)cc2)S1

- remaining at 0.5 h, 1 µM [1]: 38%
Structure (SMILES): CC[C@@H]1CC[C@@H](C(=O)N2CCN(C(C)=O)CC2)N1C(=O)C1=C(C(C)C)N2C(=N[C@@](C)(c3ccc(Cl)cc3)[C@H]2c2ccc(Cl)cc2)S1

- remaining at 0.5 h, 1 µM [1]: 6%
Structure (SMILES): CC[C@@H]1CC[C@@H](C(=O)N2CCOCC2)N1C(=O)C1=C(C(C)C)N2C(=N[C@@](C)(c3ccc(Cl)cc3)[C@H]2c2ccc(Cl)cc2)S1

- concentration at 4 h [2]: 7500 ng/mL
- remaining at 0.5 h, 1 µM [1]: 74%
- concentration at 1 h [3]: 6900 ng/mL
- concentration at 2 h [4]: 7800 ng/mL
- concentration at 6 h [5]: 5700 ng/mL
- concentration at 24 h [12]: 4300 ng/mL
- concentration at 24 h [6]: 300 ng/mL
- AUC [7]: 93.1 µg·h/mL
- concentration at 2 h [8]: 23300 ng/mL
- concentration at 4 h [9]: 27900 ng/mL
- concentration at 1 h [10]: 18900 ng/mL
- concentration at 6 h [11]: 27500 ng/mL
Structure (SMILES): CC(C)C1=C(C(=O)N2[C@H](C)CC[C@H]2C(=O)N2CCN(C)[C@H](C)C2)SC2=N[C@@](C)(c3ccc(Cl)cc3)[C@@H](c3ccc(Cl)cc3)N21

- remaining at 0.5 h, 1 µM [1]: 63%
Structure (SMILES): CC(C)C1=C(C(=O)N2[C@H](C)CC[C@H]2C(=O)N2CCN(C)[C@@H](C)C2)SC2=N[C@@](C)(c3ccc(Cl)cc3)[C@@H](c3ccc(Cl)cc3)N21

- remaining at 0.5 h, 1 µM [1]: 39%
Structure (SMILES): CC(C)C1=C(C(=O)N2[C@@H](C)CC[C@H]2C(=O)N(C)C)SC2=N[C@@](C)(c3ccc(Cl)cc3)[C@@H](c3ccc(Cl)cc3)N21

- remaining at 0.5 h, 1 µM [1]: 47%
Structure (SMILES): CC[C@H]1CC[C@@H](C(=O)N(C)C)N1C(=O)C1=C(C(C)C)N2C(=N[C@@](C)(c3ccc(Cl)cc3)[C@H]2c2ccc(Cl)cc2)S1

- remaining at 0.5 h, 1 µM [1]: 53%
Structure (SMILES): CC(C)C1=C(C(=O)N2[C@H](C)CC[C@H]2C(=O)N(C)C)SC2=N[C@@](C)(c3ccc(Cl)cc3)[C@@H](c3ccc(Cl)cc3)N21

- remaining at 0.5 h, 1 µM [1]: 70%
Structure (SMILES): CC[C@@H]1CC[C@@H](C(=O)N(C)C)N1C(=O)C1=C(C(C)C)N2C(=N[C@@](C)(c3ccc(Cl)cc3)[C@H]2c2ccc(Cl)cc2)S1

- remaining at 0.5 h, 1 µM [1]: 25%
Structure (SMILES): CC(C)C1=C(C(=O)N2[C@H](C)CC[C@H]2C(=O)N2CCN(C)CC2)SC2=N[C@@](C)(c3ccc(Cl)cc3)[C@@H](c3ccc(Cl)cc3)N21

- remaining at 0.5 h, 1 µM [1]: 13%
Structure (SMILES): CC(=O)N1CCN(C(=O)[C@@H]2CC[C@@H](C)N2C(=O)C2=C(C(C)C)N3C(=N[C@@](C)(c4ccc(Cl)cc4)[C@H]3c3ccc(Cl)cc3)S2)CC1

- remaining at 0.5 h, 1 µM [1]: 50%
Structure (SMILES): CC[C@@H]1CC[C@@H](C(=O)N2CCN(C)CC2)N1C(=O)C1=C(C(C)C)N2C(=N[C@@](C)(c3ccc(Cl)cc3)[C@H]2c2ccc(Cl)cc2)S1
